Calls of active or inactive are those of the source. The calls are words filed in the database; no cut-off is given here.
Experiments:
[1] = tested on: MCF7; assay: Induction of apoptosis in human MCF7 cells assessed as activation of procaspase-7 at 4 uM after 24 hrs by Western blot analysis; type: functional, cell-based
Summary of the method: (§1)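 MCF-7 cells (5 × 10⁵ per 60 mm dish) grown 24 h, then treated at 4 µM for 24 h. Lysis in ice-cold RIPA buffer with protease/phosphatase inhibitors; protein measured by Bradford. Fifty µg per lane resolved on 12% SDS-PAGE and transferred to PVDF. Blocked 2 h, primary antibody overnight at 4 °C, chemiluminescent detection; β-actin as loading control.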

[2] = tested on: MCF7; assay: Cell cycle arrest in human MCF7 cells assessed as accumulation at G1 phase using propidium iodide staining at 4 uM after 24 hrs by flow cytometry; type: functional
Summary of the method: (§2)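 MCF-7 cells (5 × 10⁵ per 60 mm dish) grown 24 h, then exposed to 4 µM compound for a further 24 h; DMSO-treated control. Cells trypsinised, fixed in ice-cold 70% ethanol at 4 °C for 30 min, RNase-treated (1 mg/mL, 37 °C, 30 min), stained with propidium iodide/citrate/Triton X-100. DNA content read on 20,000 events by flow cytometry; percent cells per phase reported.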

[3] = biological target: Tubulin (Homo sapiens) (UniProt P68371+Q9H4B7+P0DPH7+P68366+Q13509+Q71U36+P04350+Q3ZCM7+P07437+P68363+Q9BQE3+Q6PEY2+Q13885+Q9BVA1+Q9BUF5); assay: Inhibition of tubulin polymerization in human MCF7 cells assessed as disruption of microtubule network at 4 uM after 24 hrs by DAPI based immunofluorescence assay; type: cell-based
Summary of the method: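 MCF-7 cells on glass coverslips incubated 24 h with or without 4 µM compound. Fixed in 4% paraformaldehyde/0.02% glutaraldehyde, permeabilised in −20 °C methanol, blocked 1 h in 1% BSA/PBS. Stained with mouse anti-tubulin primary and Cy3 anti-mouse IgG secondary, nuclei with DAPI. Confocal images scored for microtubule integrity; nocodazole as reference.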

[4] = tested on: MCF7; assay: Induction of apoptosis in human MCF7 cells assessed as DNA fragmentation at 4 uM after 24 hrs by TUNEL assay relative to control; type: functional, cell-based
Summary of the method: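 MCF-7 cells treated at 4 µM for 24 h; untreated cells as control. Nuclear DNA fragmentation detected by TdT-mediated fluorescein-dUTP nick-end labelling (ApoAlert kit). Labelled cells imaged by confocal microscopy, green stain marking TUNEL-positive cells.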

[5] = tested on: A2780; assay: Cytotoxicity against human A2780 cells by sulforhodamine B method; type: functional
[6] = tested on: MCF7; assay: Cytotoxicity against human MCF7 cells at 4 uM after 24 hrs by MTT assay; type: functional, cell-based
Summary of the method: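 MCF-7 cells seeded at 10,000 per well, incubated overnight, then treated at 4 µM for 24 h; DMSO control. Medium replaced with MTT, 2 h at 37 °C. Formazan solubilised in extraction buffer, absorbance read at 570 nm, expressed as percent viability.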

[7] = tested on: MCF7; assay: Induction of apoptosis in human MCF7 cells assessed up-regulation of p53 protein level at 4 uM after 24 hrs by Western blot analysis; type: functional, cell-based; summary of the method: as §1
[8] = tested on: KB; assay: Cytotoxicity against human KB cells by sulforhodamine B method; type: functional
[9] = tested on: SiHa; assay: Cytotoxicity against human SiHa cells by sulforhodamine B method; type: functional
[10] = tested on: ZR-75-1; assay: Cytotoxicity against human ZR-75-1 cells by sulforhodamine B method; type: functional
[11] = tested on: MCF7; assay: Cell cycle arrest in human MCF7 cells assessed as accumulation at S phase using propidium iodide staining at 4 uM after 24 hrs by flow cytometry; type: functional; summary of the method: as §2
[12] = tested on: A549; assay: Cytotoxicity against human A549 cells by sulforhodamine B method; type: functional
[13] = tested on: PC-3; assay: Cytotoxicity against human PC3 cells by sulforhodamine B method; type: functional
[14] = tested on: MCF7; assay: Cytotoxicity against human MCF7 cells by sulforhodamine B method; type: functional
[15] = tested on: MCF7; assay: Induction of apoptosis in human MCF7 cells assessed as up-regulation of Bax gene at 4 uM after 24 hrs by Western blot analysis; type: functional, cell-based; summary of the method: as §1
[16] = tested on: MCF7; assay: Induction of apoptosis in human MCF7 cells assessed up-regulation of p21 protein level at 4 uM after 24 hrs by Western blot analysis; type: functional, cell-based; summary of the method: as §1
[17] = tested on: MCF7; assay: Cell cycle arrest in human MCF7 cells assessed as accumulation at G2/M phase using propidium iodide staining at 4 uM after 24 hrs by flow cytometry; type: functional; summary of the method: as §2
[18] = Cytotoxicity against human DWD cells by sulforhodamine B method; type: functional
[19] = tested on: HOP-62; assay: Cytotoxicity against human HOP62 cells by sulforhodamine B method; type: functional
[20] = tested on: COLO 205; assay: Cytotoxicity against human COLO205 cells by sulforhodamine B method; type: functional
[21] = tested on: MCF7; assay: Cell cycle arrest in human MCF7 cells assessed as accumulation at G0 phase using propidium iodide staining at 4 uM after 24 hrs by flow cytometry; type: functional; summary of the method: as §2
[22] = tested on: MCF7; assay: Reduction in Cdk1 protein level in human MCF7 cells at 4 uM after 24 hrs by Western blot analysis; type: functional, cell-based; summary of the method: as §1
[23] = Cytotoxicity against human Gurav cells by sulforhodamine B method; type: functional
[24] = tested on: MCF7; assay: Down regulation of NF-kappa B p65 protein in human MCF7 cells at 4 uM after 24 hrs by Western blot analysis; type: functional, cell-based; summary of the method: as §1
[25] = tested on: MCF7; assay: Down regulation of HDAC-3 protein in human MCF7 cells at 4 uM after 24 hrs by Western blot analysis; type: functional, cell-based; summary of the method: as §1
[26] = tested on: MCF7; assay: Down regulation of HDAC-1 protein in human MCF7 cells at 4 uM after 24 hrs by Western blot analysis; type: functional, cell-based; summary of the method: as §1

Row | inhibition [3] | SMILES | Activity [1] | Activity [2] [%] | Activity [4] | GI50 [5] [nM] | Activity [6] | Activity [7] | GI50 [8] [nM] | GI50 [9] [nM] | GI50 [10] [nM] | Activity [11] [%] | GI50 [12] [nM] | GI50 [13] [nM] | GI50 [14] [nM] | Activity [15] | Activity [16] | Activity [17] [%] | GI50 [19] [nM] | GI50 [20] [nM] | Activity [21] [%] | other results
1 | Active | COc1cc2c(cc1OCc1cn(CCCCCOc3ccc4c(c3)CC[C@@H]3[C@@H]4CC[C@]4(C)[C@@H](O)CC[C@@H]34)nn1)N=C[C@@H]1C[C@@H](F)CN1C2=O | Active | 42.5 | Active | < 100 | Active | Active | < 100 | 110 | < 100 | 25.8 | < 100 | < 100 | < 100 | Active | Active | 32.4 | 110 | 120 | 0.82 | GI50 [18]: 120 nM
2 |  | COc1cc2c(cc1O)N=C[C@@H]1CCCN1C2=O |  | 73.66 |  | 140 | Active |  | 170 | 170 |  | 13 | 160 | 200 | 170 |  |  | 4.83 | 150 | 110 | 8.5 | Activity [22]: Active; GI50 [23]: 160 nM
3 | Active | COc1cc2c(cc1OCc1cn(CCCOc3ccc4c(c3)CC[C@@H]3[C@@H]4CC[C@]4(C)[C@@H](O)CC[C@@H]34)nn1)N=C[C@@H]1C[C@@H](F)CN1C2=O | Active | 30.76 | Active | < 100 | Active | Active | < 100 | < 100 | < 100 | 30.59 | < 100 | < 100 | < 100 | Active | Active | 36.64 | < 100 | 110 | 2 | Activity [24]: Active; Activity [22]: Active; Activity [25]: Active; GI50 [23]: < 100 nM; GI50 [18]: < 100 nM; Activity [26]: Active

From ChEMBL document CHEMBL1765029, “Synthesis and biological evaluation of estradiol linked pyrrolo[2,1-c][1,4]benzodiazepine (PBD) conjugates as potential anticancer agents” (2011)
